Test results published in ChEMBL document CHEMBL1177717, “Mercaptophosphonate compounds as broad-spectrum inhibitors of the metallo-beta-lactamases” (J Med Chem, 2010).

Key:
[1] = target: Metallo-beta-lactamase type 2 (Aeromonas hydrophila, UniProt P26918); assay: Inhibition of Aeromonas hydrophila cphA
In short: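 Purified CphA (0.2–0.8 nM) in 15 mM cacodylate pH 6.5 with 20 μg/mL BSA and no added Zn2+ (Zn2+ below 0.4 μM). Enzyme was preincubated with 100 μM inhibitor for 30 min at 37 C. Imipenem was then added and its hydrolysis followed by absorbance at 300 nm. Competitive Ki determined; SD below 10%.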

[2] = Inhibition of VIM4 in presence of Zn+ chelator
In short: (§1)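 Purified VIM-4 (0.2–0.8 nM) in 10 mM HEPES pH 7.2 with 20 μg/mL BSA, run without added Zn2+ (Zn2+ below 0.4 μM) or with 50 μM ZnCl2 final. Enzyme was preincubated with 100 μM inhibitor for 30 min at 37 C. Nitrocefin hydrolysis followed at 482 nm. Ki determined; SD below 10%.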

[3] = Inhibition of VIM4 in absence of Zn+ chelator; in short: as §1
Beta-lactamase L1 [4] = target: T1, Beta-lactamase L1 (Stenotrophomonas maltophilia, UniProt P52700); assay: Inhibition of Stenotrophomonas maltophilia beta lactamase L1 in presence of Zn+ chelator
T1 sequence (P52700 whole entry): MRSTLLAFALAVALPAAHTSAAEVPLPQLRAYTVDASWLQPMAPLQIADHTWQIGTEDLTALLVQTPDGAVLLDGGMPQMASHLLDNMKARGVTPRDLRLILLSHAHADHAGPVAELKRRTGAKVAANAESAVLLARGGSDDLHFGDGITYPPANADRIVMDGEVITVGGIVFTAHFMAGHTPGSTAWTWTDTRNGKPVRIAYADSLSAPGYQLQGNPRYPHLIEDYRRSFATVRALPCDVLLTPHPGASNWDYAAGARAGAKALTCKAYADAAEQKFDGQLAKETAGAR
In short: (§2)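 Purified L1 (0.2–0.8 nM) in 20 mM HEPES pH 7.0 with 20 μg/mL BSA, run without added Zn2+ (Zn2+ below 0.4 μM) or with 50 μM ZnCl2 final. Enzyme was preincubated with 100 μM inhibitor for 30 min at 37 C. Imipenem hydrolysis followed at 300 nm. Ki determined; SD below 10%.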

Beta-lactamase L1 [5] = target: T1, Beta-lactamase L1; assay: Inhibition of Stenotrophomonas maltophilia beta lactamase L1 in absence of Zn+ chelator; in short: as §2
[6] = target: Intestinal-type alkaline phosphatase (Bos taurus, UniProt P19111); assay: Inhibition of bovine intestinal alkaline phosphatase
Sequence of Intestinal-type alkaline phosphatase (P19111 whole entry): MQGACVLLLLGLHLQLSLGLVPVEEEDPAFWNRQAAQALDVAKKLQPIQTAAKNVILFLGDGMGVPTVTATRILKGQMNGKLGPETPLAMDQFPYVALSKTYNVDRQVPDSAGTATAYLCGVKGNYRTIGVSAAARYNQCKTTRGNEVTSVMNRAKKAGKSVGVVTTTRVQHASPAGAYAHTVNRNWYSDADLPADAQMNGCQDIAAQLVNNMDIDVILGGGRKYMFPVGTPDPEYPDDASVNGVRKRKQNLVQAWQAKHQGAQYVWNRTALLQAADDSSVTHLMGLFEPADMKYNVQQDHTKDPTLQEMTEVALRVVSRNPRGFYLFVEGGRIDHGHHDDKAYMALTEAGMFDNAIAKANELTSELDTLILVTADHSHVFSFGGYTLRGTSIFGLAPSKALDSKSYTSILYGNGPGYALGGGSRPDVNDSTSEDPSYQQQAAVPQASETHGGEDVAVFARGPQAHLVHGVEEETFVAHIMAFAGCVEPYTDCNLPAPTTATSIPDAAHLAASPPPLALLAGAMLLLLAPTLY

[7] = Inhibition of Escherichia coli alkaline phosphatase

Sequence of Metallo-beta-lactamase type 2 (P26918 whole entry): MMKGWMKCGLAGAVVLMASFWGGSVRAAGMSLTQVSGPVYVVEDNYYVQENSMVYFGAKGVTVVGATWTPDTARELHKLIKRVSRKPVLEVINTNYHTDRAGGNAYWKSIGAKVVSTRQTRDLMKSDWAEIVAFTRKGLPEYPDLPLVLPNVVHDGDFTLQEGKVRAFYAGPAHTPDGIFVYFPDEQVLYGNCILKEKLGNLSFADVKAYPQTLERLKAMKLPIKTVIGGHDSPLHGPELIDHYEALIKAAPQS

**Q.** Which Ki [1] does the source give for `O=P(O)(O)c1ccccc1CS` here?
**A.** 0.5 µM

**Q.** And the Ki [2]?
**A.** > 400 µM

**Q.** What about the Ki [3] of the same compound?
**A.** 1 µM

**Q.** What about the Ki (Beta-lactamase L1 [4]) of the same compound?
**A.** > 50 µM

**Q.** What about the Ki (Beta-lactamase L1 [5]) of the same compound?
**A.** 2 µM

**Q.** Which results are given for `O=P(O)(O)C(S)c1ccc(Cl)cc1` (configuration not stated)?
**A.** Ki [1]: 24 µM; Ki [2]: 10 µM; Ki [3]: 6.7 µM; Ki (Beta-lactamase L1 [4]): 0.7 µM; Ki (Beta-lactamase L1 [5]): 3.8 µM

**Q.** With `CCC(S)P(=O)(O)O` (configuration not stated) as the compound, how does the Ki [1] read?
**A.** 15 µM

**Q.** And the Ki [2]?
**A.** 6 µM

**Q.** What about the Ki [3] of the same compound?
**A.** 11 µM

**Q.** And the Ki (Beta-lactamase L1 [4])?
**A.** > 40 µM

**Q.** What about the Ki (Beta-lactamase L1 [5]) of the same compound?
**A.** > 80 µM

**Q.** With `O=P(O)(O)c1cc(F)ccc1S` as the compound, how does the Ki [1] read?
**A.** > 40 µM

**Q.** And the Ki [2]?
**A.** 13 µM

**Q.** And the Ki [3]?
**A.** 2.5 µM

**Q.** And the Ki (Beta-lactamase L1 [4])?
**A.** 4 µM

**Q.** What about the Ki (Beta-lactamase L1 [5]) of the same compound?
**A.** 40 µM

**Q.** For `CC(C)OP(=O)(OC(C)C)c1ccccc1S`, which Ki [1] is on record?
**A.** > 250 µM

**Q.** What about the Ki [2] of the same compound?
**A.** > 250 µM

**Q.** And the Ki [3]?
**A.** > 250 µM

**Q.** What about the Ki (Beta-lactamase L1 [4]) of the same compound?
**A.** > 250 µM

**Q.** What about the Ki (Beta-lactamase L1 [5]) of the same compound?
**A.** > 250 µM

**Q.** With `O=P(O)(O)c1ccccc1S` as the compound, how does the Ki [1] read?
**A.** 7 µM

**Q.** And the Ki [2]?
**A.** 4 µM

**Q.** What about the Ki [3] of the same compound?
**A.** 2 µM

**Q.** What about the Ki (Beta-lactamase L1 [4]) of the same compound?
**A.** 12 µM

**Q.** And the Ki (Beta-lactamase L1 [5])?
**A.** 9 µM

**Q.** What about the Ki [6] of the same compound?
**A.** 0.21 µM

**Q.** What about the IC50 [7] of the same compound?
**A.** < 10 µM

**Q.** With `CC(C)OP(=O)(OC(C)C)c1ccccc1CS` as the compound, how does the Ki [1] read?
**A.** 2 µM

**Q.** And the Ki [2]?
**A.** 12 µM

**Q.** And the Ki [3]?
**A.** 3 µM

**Q.** What about the Ki (Beta-lactamase L1 [4]) of the same compound?
**A.** 14 µM

**Q.** And the Ki (Beta-lactamase L1 [5])?
**A.** 3 µM

**Q.** Which Ki [1] does the source give for `O=P(O)(O)C(S)c1ccc(Br)cc1` (configuration not stated) here?
**A.** 13 µM

**Q.** And the Ki [2]?
**A.** 13.5 µM

**Q.** And the Ki [3]?
**A.** 5.5 µM

**Q.** And the Ki (Beta-lactamase L1 [4])?
**A.** 1.7 µM

**Q.** What about the Ki (Beta-lactamase L1 [5]) of the same compound?
**A.** 8.4 µM

**Q.** Which Ki [1] does the source give for `O=P(O)(O)C(S)c1ccc(F)cc1` (configuration not stated) here?
**A.** 1 µM

**Q.** And the Ki [2]?
**A.** 11 µM

**Q.** What about the Ki [3] of the same compound?
**A.** 16 µM

**Q.** What about the Ki (Beta-lactamase L1 [4]) of the same compound?
**A.** 18 µM

**Q.** And the Ki (Beta-lactamase L1 [5])?
**A.** > 20 µM

**Q.** With `O=P(O)(O)C(S)c1ccc(Cl)cc1Cl` (configuration not stated) as the compound, how does the Ki [1] read?
**A.** 5 µM

**Q.** What about the Ki [2] of the same compound?
**A.** 4 µM

**Q.** And the Ki [3]?
**A.** 1 µM

**Q.** And the Ki (Beta-lactamase L1 [4])?
**A.** 0.4 µM

**Q.** And the Ki (Beta-lactamase L1 [5])?
**A.** 0.4 µM

**Q.** With `CC(C)OP(=O)(OC(C)C)C(S)c1ccccc1` (configuration not stated) [DIISOPROPYL MERCAPTO(PHENYL)METHYLPHOSPHONATE] as the compound, how does the Ki [1] read?
**A.** 0.25 µM

**Q.** And the Ki [2]?
**A.** 8 µM

**Q.** What about the Ki [3] of the same compound?
**A.** 3 µM

**Q.** And the Ki (Beta-lactamase L1 [4])?
**A.** 16 µM

**Q.** What about the Ki (Beta-lactamase L1 [5]) of the same compound?
**A.** 20 µM

**Q.** Which Ki [1] does the source give for `O=P(O)(O)C(S)c1ccccc1` (configuration not stated) here?
**A.** 11 µM

**Q.** What about the Ki [2] of the same compound?
**A.** 3 µM

**Q.** And the Ki [3]?
**A.** 2.5 µM

**Q.** What about the Ki (Beta-lactamase L1 [4]) of the same compound?
**A.** 32 µM

**Q.** And the Ki (Beta-lactamase L1 [5])?
**A.** > 100 µM

**Q.** With `CCC(S)P(=O)(OC(C)C)OC(C)C` (configuration not stated) as the compound, how does the Ki [1] read?
**A.** 2 µM

**Q.** What about the Ki [2] of the same compound?
**A.** > 20 µM

**Q.** And the Ki [3]?
**A.** > 20 µM

**Q.** And the Ki (Beta-lactamase L1 [4])?
**A.** > 40 µM

**Q.** And the Ki (Beta-lactamase L1 [5])?
**A.** > 40 µM

**Q.** What does the source list for `COc1ccccc1C(S)P(=O)(O)O` (configuration not stated)?
**A.** Ki [1]: 15 µM; Ki [2]: 4 µM; Ki [3]: 2 µM; Ki (Beta-lactamase L1 [4]): 4 µM; Ki (Beta-lactamase L1 [5]): 9 µM
